Experimental data taken from ChEMBL document CHEMBL2429772, “Selective arylsulfonamide inhibitors of ADAM-17: hit optimization and activity in ovarian cancer cell models” (J Med Chem, 2013).
pIC50: −log10 of the molar value.

Tests used:
[1] = target: T1, Disintegrin and metalloproteinase domain-containing protein 17 (Homo sapiens, UniProt P78536); assay: Inhibition of ADAM-17 in human A2780 cells assessed as inhibition of pervanadate-induced sALCAM release incubated for 30 mins prior to pervanadate induction measured after 90 mins by ELISA; type: cell-based
[2] = target: T1, Disintegrin and metalloproteinase domain-containing protein 17; assay: Inhibition of ADAM-17 in human A2780 cells assessed as inhibition of EGF-induced sALCAM release incubated for 30 mins prior to EGF induction measured after 18 hrs by ELISA; type: cell-based
[3] = target: T1, Disintegrin and metalloproteinase domain-containing protein 17; assay: Inhibition of ADAM-17 in human SKOV3 cells transfected with luciferase gene assessed as inhibition of EGF-induced sALCAM release incubated for 30 mins prior to EGF induction measured after 18 hrs by ELISA; type: cell-based, SK-OV-3
[4] = Cytotoxicity against human A2774 cells assessed as cell viability at 0.01 to 10 uM after 24 to 72 hrs by MTT assay; type: cell-based; details: a2774, 10 µM
A2780 = assay: Cytotoxicity against human A2780 cells assessed as cell viability at 0.01 to 10 uM after 24 to 72 hrs by MTT assay; type: cell-based; details: a2780, 10 µM
[5] = target: T1, Disintegrin and metalloproteinase domain-containing protein 17; assay: Inhibition of ADAM-17 in human SKOV3 cells transfected with luciferase gene assessed as inhibition of pervanadate-induced sALCAM release incubated for 30 mins prior to pervanadate induction measured after 90 mins by ELISA; type: cell-based, SK-OV-3
[6] = target: T1, Disintegrin and metalloproteinase domain-containing protein 17; assay: Inhibition of ADAM-17 in human A2774 cells assessed as inhibition of pervanadate-induced sALCAM release incubated for 30 mins prior to pervanadate induction measured after 90 mins by ELISA; type: cell-based
SK-OV-3 = assay: Cytotoxicity against human SKOV3 cells transfected with luciferase gene assessed as cell viability at 0.01 to 10 uM after 24 to 72 hrs by MTT assay; type: cell-based; details: sk-ov-3, 10 µM
[7] = target: T1, Disintegrin and metalloproteinase domain-containing protein 17; assay: Inhibition of recombinant human ADAM-17 using Mca-Lys-Pro-Leu-Gly-Leu-Dap(Dnp)-Ala-Arg-NH2 as substrate incubated for 30 mins measured every 15 secs for 20 mins by fluorimetric assay
Procedure, shortened: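 Enzyme at 5 nM final was preincubated with inhibitor for 30 min at 37 °C in Tris 25 mM pH 9, ZnCl2 25 µM, 0.005% Brij-35. Substrate was at 2 µM final. Fluorescence increase (ex 325/em 400 nm) gave initial rates, in duplicate. IC50 was derived from vi/vo = 1/(1+[I]/IC50).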

[8] = target: Matrix metalloproteinase-9 (Homo sapiens, UniProt P14780); assay: Inhibition of recombinant human MMP-9 using Mca-Lys-Pro-Leu-Gly-Leu-Dap(Dnp)-Ala-Arg-NH2 as substrate incubated for 4 hrs measured every 15 secs for 20 mins by fluorimetric assay
Procedure, shortened: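 Pro-MMP-9 was activated with 1 mM APMA for 1 h at 37 °C and used at 1.3 nM final. Inhibitor was incubated with enzyme for 4 h at 25 °C in Tris 50 mM pH 7.5, NaCl 150 mM, CaCl2 10 mM, 0.05% Brij-35, 1% DMSO. Substrate was at 2 µM final, ex 325/em 400 nm, in duplicate. IC50 was obtained from vi/vo = 1/(1+[I]/IC50).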

Interstitial collagenase = target: T2, Interstitial collagenase (Homo sapiens, UniProt P03956); assay: Inhibition of recombinant human MMP-1 using Mca-Lys-Pro-Leu-Gly-Leu-Dap(Dnp)-Ala-Arg-NH2 as substrate incubated for 4 hrs measured every 15 secs for 20 mins by fluorimetric assay
T2 sequence (P03956 whole entry): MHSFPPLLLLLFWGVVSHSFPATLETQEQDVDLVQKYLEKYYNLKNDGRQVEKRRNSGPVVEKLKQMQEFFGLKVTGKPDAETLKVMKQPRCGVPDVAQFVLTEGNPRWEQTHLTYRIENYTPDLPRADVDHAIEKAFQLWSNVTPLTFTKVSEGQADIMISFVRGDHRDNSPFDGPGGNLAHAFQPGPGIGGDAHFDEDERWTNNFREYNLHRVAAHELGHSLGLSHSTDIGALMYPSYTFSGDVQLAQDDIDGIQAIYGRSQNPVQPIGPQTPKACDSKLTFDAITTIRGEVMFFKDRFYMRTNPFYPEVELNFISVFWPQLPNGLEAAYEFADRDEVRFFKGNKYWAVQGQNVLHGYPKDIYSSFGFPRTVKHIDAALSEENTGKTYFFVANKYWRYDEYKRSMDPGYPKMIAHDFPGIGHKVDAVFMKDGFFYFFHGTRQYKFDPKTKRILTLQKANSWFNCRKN
Procedure, shortened: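 Pro-MMP-1 was activated with 2 mM APMA for 2 h at 37 °C. Enzyme (2.0 nM final) was incubated with inhibitor in Tris 50 mM pH 7.5, NaCl 150 mM, CaCl2 10 mM, 0.05% Brij-35, 1% DMSO for 4 h at 25 °C. Substrate was added at 2 µM final. Fluorescence (ex 325/em 400 nm) was read for initial rates, in duplicate. IC50 came from vi/vo = 1/(1+[I]/IC50).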

[9] = target: 72 kDa type IV collagenase (Homo sapiens, UniProt P08253); assay: Inhibition of recombinant human MMP-2 using Mca-Lys-Pro-Leu-Gly-Leu-Dap(Dnp)-Ala-Arg-NH2 as substrate incubated for 4 hrs measured every 15 secs for 20 mins by fluorimetric assay
Procedure, shortened: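 Pro-MMP-2 was activated with 2 mM APMA for 1 h at 37 °C and used at 0.56 nM final. It was preincubated with inhibitor for 4 h at 25 °C in Tris 50 mM pH 7.5 buffer containing NaCl, CaCl2, Brij-35 and 1% DMSO. Substrate was at 2 µM final, ex 325/em 400 nm, run in duplicate. IC50 was taken from initial-velocity ratios, vi/vo = 1/(1+[I]/IC50).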

[10] = target: Matrix metalloproteinase-14 (Homo sapiens, UniProt P50281); assay: Inhibition of recombinant human MMP-14 catalytic domain using Mca-Lys-Pro-Leu-Gly-Leu-Dap(Dnp)-Ala-Arg-NH2 as substrate incubated for 4 hrs measured every 15 secs for 20 mins by fluorimetric assay
Procedure, shortened: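 MMP-14 catalytic domain was used at 1.0 nM final with no activation step. It was incubated with inhibitor for 4 h at 25 °C in Tris 50 mM pH 7.5 buffer with NaCl 150 mM, CaCl2 10 mM, 0.05% Brij-35 and 1% DMSO. Substrate was at 2 µM final, ex 325/em 400 nm, duplicate wells. IC50 was fitted by vi/vo = 1/(1+[I]/IC50).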

Chain of 72 kDa type IV collagenase (P08253 whole entry): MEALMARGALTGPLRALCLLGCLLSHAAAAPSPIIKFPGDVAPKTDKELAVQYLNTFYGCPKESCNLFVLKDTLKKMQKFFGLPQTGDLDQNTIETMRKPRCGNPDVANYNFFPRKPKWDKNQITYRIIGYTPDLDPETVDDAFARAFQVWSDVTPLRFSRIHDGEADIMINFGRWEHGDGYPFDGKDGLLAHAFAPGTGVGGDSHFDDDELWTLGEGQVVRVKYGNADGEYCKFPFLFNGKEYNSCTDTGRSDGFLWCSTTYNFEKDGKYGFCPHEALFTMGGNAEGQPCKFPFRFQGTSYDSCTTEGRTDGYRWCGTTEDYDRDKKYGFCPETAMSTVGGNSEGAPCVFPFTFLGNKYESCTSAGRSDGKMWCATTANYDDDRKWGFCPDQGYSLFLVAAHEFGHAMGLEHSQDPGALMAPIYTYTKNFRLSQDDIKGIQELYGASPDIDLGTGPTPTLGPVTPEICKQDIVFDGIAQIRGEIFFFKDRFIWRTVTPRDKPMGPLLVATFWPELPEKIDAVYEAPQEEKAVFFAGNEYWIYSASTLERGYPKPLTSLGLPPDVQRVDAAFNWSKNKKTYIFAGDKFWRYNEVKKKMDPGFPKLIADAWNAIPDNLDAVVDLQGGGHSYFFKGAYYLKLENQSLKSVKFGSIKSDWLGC
Chain of Matrix metalloproteinase-9 (P14780 whole entry): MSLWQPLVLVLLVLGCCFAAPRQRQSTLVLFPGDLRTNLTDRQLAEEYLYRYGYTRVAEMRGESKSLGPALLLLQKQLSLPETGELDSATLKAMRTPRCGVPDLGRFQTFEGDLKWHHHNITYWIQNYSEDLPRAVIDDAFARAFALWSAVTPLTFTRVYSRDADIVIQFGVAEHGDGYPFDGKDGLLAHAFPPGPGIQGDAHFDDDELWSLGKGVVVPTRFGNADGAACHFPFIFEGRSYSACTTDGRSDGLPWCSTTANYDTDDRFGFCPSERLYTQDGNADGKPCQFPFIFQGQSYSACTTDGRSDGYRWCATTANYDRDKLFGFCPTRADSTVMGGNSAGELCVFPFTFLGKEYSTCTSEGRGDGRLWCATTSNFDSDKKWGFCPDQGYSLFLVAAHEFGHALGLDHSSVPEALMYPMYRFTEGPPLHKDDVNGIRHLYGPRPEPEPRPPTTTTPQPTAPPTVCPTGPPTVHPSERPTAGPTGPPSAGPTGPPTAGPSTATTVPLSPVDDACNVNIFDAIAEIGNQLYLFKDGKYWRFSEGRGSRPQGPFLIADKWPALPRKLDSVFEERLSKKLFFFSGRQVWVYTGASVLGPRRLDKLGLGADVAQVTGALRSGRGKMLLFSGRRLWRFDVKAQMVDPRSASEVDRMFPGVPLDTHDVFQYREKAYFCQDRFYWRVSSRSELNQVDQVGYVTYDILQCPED
T1 sequence (P78536 whole entry, the tested form may be a part): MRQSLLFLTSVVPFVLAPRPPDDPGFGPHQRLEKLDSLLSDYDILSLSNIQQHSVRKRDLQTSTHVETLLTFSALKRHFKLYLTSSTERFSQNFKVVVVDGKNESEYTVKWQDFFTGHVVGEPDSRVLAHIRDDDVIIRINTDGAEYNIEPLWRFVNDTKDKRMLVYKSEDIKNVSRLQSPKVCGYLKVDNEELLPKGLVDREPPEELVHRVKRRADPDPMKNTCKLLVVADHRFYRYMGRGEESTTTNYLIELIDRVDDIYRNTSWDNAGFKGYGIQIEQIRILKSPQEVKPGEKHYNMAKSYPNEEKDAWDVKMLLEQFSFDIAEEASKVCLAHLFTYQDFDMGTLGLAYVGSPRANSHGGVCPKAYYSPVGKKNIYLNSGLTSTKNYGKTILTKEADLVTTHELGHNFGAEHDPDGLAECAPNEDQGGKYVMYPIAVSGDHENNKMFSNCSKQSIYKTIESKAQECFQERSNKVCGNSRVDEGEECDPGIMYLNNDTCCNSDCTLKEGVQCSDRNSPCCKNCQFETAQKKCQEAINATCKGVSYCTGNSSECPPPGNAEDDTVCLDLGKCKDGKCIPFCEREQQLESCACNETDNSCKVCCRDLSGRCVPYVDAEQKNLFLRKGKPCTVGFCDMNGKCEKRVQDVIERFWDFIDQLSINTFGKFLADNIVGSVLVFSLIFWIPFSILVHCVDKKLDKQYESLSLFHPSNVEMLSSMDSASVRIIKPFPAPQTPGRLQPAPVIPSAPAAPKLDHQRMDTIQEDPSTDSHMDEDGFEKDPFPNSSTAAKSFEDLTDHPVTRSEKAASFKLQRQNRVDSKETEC

Row | Structure (SMILES) | pIC50 [1] | pIC50 [2] | pIC50 [3] | Activity [4] | Activity (A2780) | pIC50 [5] | pIC50 [6] | Activity (SK-OV-3) | pIC50 [7] | pIC50 [8] | pIC50 (Interstitial collagenase) | pIC50 [9] | pIC50 [10]
1 | CC#CCOc1ccc(S(=O)(=O)N[C@H](CCNC(=O)OCc2ccccc2)C(=O)NO)cc1 | > 8.00 | 5.84 | 6.02 | Non-toxic | Non-toxic | 7.85 | 7.59 | Non-toxic |  |  |  |  | 
2 | O=C(CNS(=O)(=O)c1ccc(OCc2ccccc2)cc1)NO |  |  |  |  |  |  |  |  | 6.23 | 7.02 |  |  | 
3 | O=C(CNS(=O)(=O)c1ccc(OCc2cccc(Br)c2)cc1)NO |  |  |  |  |  |  |  |  | 6.98 | 7.22 | < 3.30 | 7.82 | 5.80
4 | O=C(CNS(=O)(=O)c1ccc(OCc2cccc(F)c2)cc1)NO |  |  |  |  |  |  |  |  | 7.15 | 6.96 | 4.21 | 8.11 | 6.03
5 | O=C(CNS(=O)(=O)c1ccc(OCc2cccc(OC(F)(F)F)c2)cc1)NO |  |  |  |  |  |  |  |  | 6.55 | 7.12 | < 3.30 | 7.70 | 5.54
6 | O=C(CNS(=O)(=O)c1ccc(OCc2cccc(-c3ccccc3)c2)cc1)NO |  |  |  |  |  |  |  |  | 7.12 | 6.04 | 4.00 | 7.39 | 5.77
7 | O=C(CNS(=O)(=O)c1ccc(OCc2cccc3cccnc23)cc1)NO |  |  |  |  |  |  |  |  | 6.19 | 4.54 | 3.21 | 6.17 | 3.92
8 | O=C(CNS(=O)(=O)c1ccc(OCc2cc(F)cc(F)c2)cc1)NO |  |  |  |  |  |  |  |  | 7.09 | 6.48 | 3.74 | 7.74 | 6.05
9 | CN(CC(=O)NO)S(=O)(=O)c1ccc(OCc2cc(Br)cc(Br)c2)cc1 |  |  |  |  |  |  |  |  | 6.80 |  | < 3.70 | 5.73 | 3.91
